Common to all, as to experiment: SPR analysis
What all share (assay type): binding

For experiment [1], the target named is T1, nuclear factor kappa B (NFKB1) (Homo sapiens, UniProt P19838).
T1 sequence (P19838 1-968): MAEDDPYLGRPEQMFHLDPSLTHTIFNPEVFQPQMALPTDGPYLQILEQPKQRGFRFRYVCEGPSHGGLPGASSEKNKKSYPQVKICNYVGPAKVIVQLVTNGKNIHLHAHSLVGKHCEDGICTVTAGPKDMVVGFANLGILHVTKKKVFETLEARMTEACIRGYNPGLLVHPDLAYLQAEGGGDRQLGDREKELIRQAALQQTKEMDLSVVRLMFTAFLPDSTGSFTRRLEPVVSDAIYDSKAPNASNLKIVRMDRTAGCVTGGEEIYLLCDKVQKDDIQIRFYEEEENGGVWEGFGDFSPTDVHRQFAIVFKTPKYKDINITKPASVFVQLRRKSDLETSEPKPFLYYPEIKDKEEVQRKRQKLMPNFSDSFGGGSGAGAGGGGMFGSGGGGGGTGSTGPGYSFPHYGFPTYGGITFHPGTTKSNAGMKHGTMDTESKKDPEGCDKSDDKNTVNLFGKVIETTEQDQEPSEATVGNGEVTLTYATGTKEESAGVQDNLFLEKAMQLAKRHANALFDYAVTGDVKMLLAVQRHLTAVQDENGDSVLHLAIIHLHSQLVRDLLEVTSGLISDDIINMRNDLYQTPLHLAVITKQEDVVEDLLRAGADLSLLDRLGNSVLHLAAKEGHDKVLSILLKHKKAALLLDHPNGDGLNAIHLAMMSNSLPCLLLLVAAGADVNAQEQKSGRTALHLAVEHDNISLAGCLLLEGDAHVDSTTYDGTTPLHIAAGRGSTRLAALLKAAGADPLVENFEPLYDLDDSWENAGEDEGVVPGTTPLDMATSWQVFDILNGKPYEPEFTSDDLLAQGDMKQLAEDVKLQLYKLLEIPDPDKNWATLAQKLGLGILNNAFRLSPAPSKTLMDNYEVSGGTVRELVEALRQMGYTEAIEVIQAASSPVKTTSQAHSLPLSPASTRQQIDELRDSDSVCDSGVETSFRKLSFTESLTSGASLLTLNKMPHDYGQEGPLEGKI
Summed up:
(§1)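 Each protein was amine-coupled to the chip after NHS/EDC (1:1, v/v) activation, at 14,874 RU (MMP-9), 11,000 RU (MAPK1), 11,800 RU (NFKB1) and 11,000 RU (TNF-α). A reference channel was activated and blocked without protein. Analytes flowed at 30 μL/min, with 60 s association and 120 s dissociation. Curves were fitted with 1:1 Langmuir and steady-state affinity models to give Ka, Kd and KD.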

Experiment [2] concerns the target mitogen-activated protein kinase (MAPK1) (Homo sapiens, UniProt P28482). The note with it: for kon: read-out: Ka (association rate constant); for koff: read-out: Kd (dissociation rate constant). Summed up: as §1
In experiment [3] the target is matrix metalloproteinase-9 (MMP-9) (Homo sapiens, UniProt P14780). The method in brief: as §1
Sequence of matrix metalloproteinase-9 (MMP-9) (P14780 94-707): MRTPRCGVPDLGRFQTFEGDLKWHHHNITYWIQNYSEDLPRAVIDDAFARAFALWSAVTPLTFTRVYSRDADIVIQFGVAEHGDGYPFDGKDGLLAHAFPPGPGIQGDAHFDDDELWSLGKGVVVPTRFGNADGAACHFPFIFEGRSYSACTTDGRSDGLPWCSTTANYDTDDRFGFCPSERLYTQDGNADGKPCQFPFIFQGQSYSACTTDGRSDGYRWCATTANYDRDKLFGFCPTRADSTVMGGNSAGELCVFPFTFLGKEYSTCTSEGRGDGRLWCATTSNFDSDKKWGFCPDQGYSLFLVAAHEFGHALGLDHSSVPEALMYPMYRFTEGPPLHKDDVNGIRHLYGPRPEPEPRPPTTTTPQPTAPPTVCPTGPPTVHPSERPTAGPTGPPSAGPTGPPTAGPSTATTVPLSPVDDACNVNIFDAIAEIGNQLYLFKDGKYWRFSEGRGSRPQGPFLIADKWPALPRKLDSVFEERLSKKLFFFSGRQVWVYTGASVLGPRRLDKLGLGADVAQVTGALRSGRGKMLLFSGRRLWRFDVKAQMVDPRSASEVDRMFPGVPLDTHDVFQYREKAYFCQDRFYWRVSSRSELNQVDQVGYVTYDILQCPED
Experiment [4] deals with tumor necrosis factor (TNF-α) (Homo sapiens, UniProt P01375). The method in brief: as §1
Sequence of tumor necrosis factor (TNF-α) (P01375 77-233 limits assumed): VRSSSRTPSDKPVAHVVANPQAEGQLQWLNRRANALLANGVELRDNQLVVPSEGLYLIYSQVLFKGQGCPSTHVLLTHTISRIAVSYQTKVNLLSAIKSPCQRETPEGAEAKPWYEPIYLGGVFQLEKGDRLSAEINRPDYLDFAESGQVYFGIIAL

Sequence of mitogen-activated protein kinase (MAPK1) (P28482 whole entry): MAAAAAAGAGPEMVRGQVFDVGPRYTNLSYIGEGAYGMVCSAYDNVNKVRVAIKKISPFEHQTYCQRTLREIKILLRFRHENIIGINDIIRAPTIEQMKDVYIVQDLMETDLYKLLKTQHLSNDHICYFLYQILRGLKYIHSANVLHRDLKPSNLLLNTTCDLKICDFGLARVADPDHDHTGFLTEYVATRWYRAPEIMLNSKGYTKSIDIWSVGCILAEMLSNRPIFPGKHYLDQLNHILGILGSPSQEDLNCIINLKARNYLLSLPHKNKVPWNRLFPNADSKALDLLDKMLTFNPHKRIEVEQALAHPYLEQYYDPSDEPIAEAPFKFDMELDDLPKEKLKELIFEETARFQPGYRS

In experiment [1], `COc1ccc(-c2coc3cc(O)ccc3c2=O)cc1` [Formononetin] showed an equilibrium dissociation constant (Kd) of 32.5 µM.
`COc1cc2c(cc1CC=C(C)C)C(=O)C[C@@H](c1ccc(O)cc1)O2` [Bavachinin A] displayed a dissociation constant (Kd) in experiment [2] of 6.05 µM.
For the molecule `CC(C)=CCc1cc2c(cc1O)O[C@H](c1ccc(O)cc1)CC2=O` [Bavachin], in experiment [2], the Kd is 26.6 µM, the kon worked out at 9290 M⁻¹ s⁻¹ and the koff is 0.247 s⁻¹.
Consider `O=C(/C=C/c1ccc(O[C@@H]2O[C@H](CO)[C@@H](O)[C@H](O)[C@H]2O)cc1)c1ccc(O)cc1O` [Isoliquiritin], for which the dissociation constant (Kd) in experiment [3] is 2.7 µM; in experiment [4], 3.6 µM.
As to `O=C1C[C@@H](c2ccc(O[C@@H]3O[C@H](CO)[C@@H](O)[C@H](O)[C@H]3O)cc2)Oc2cc(O)ccc21` [Liquiritin], the Kd stood at 105 µM in experiment [3] and 382 µM in experiment [2]. The figures for the kon in experiment [3] (read-out: Ka (association rate constant)) and in experiment [2] were 251 M⁻¹ s⁻¹ and 258 M⁻¹ s⁻¹, respectively. Also, the koff in experiment [3] (read-out: Kd (dissociation rate constant)) was 0.0264 s⁻¹; in experiment [2], 0.0984 s⁻¹.
In the case of `COc1ccc(-c2coc3cc(O[C@@H]4O[C@H](CO)[C@@H](O)[C@H](O)[C@H]4O)ccc3c2=O)cc1` [Ononin], the equilibrium dissociation constant (Kd) in experiment [2] is 41.4 µM.

As usually defined, the Kd is the free concentration of one partner at which half of the binding sites on the other are occupied at equilibrium, for simple one-to-one binding. A higher Kd goes with lower affinity.

Source of the values: paper PMC8055291 (Journal of Inflammation Research, 2021).
